Data as given in article PMC5224883 (Chemistry (Weinheim an der Bergstrasse, Germany), 2016).

Assays:
CXCR4 = CXCR4 (Homo sapiens, UniProt P61073); assay: Chemokine-induced calcium signalling assay; type: cell-based; conditions: read-out: Ca^2+ flux IC50 CXCR4; CXCR4-positive U87 cell line, CXCL12 (SDF-1) induced Ca^2+ signalling, triplicate average
[1] = Cyclic voltammetry of copper acetate complexes; type: physicochemical; conditions: 1 mM in acetonitrile, 0.1 M TBAPF6, 200 mV/s, vs SHE
How it was run: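 Working electrode was a Pt button, with a Pt-wire counter electrode and an Ag-wire pseudo-reference electrode. Tests were run under N2. Potentials were referenced to SHE using ferrocene as an internal standard (+0.400 V versus SHE). Samples were Cu2+ acetate complexes.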

Sequence of CXCR4 (P61073 whole entry): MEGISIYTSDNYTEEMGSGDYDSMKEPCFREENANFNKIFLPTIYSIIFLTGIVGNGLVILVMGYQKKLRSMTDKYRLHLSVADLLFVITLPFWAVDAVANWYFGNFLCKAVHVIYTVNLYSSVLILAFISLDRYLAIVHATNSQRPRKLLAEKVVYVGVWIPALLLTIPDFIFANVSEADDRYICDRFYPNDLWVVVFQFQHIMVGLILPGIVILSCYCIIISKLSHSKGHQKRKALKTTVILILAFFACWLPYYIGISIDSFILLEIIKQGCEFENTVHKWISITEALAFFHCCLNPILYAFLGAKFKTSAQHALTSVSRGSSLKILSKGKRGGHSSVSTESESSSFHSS

IC50 (CXCR4): 156 nM | Eox (Cu^2+/3+) [1]: +1.516 V | Ered (Cu^2+/+) [1]: −0.641 V | Eox (^Cu+/2+) ([1]; return oxidation): −0.156 V
Compound: CC(=O)[O-].[Cu+2].c1ccc(CN2CCCN3CCN(CCCN(Cc4ccccc4)CC3)CC2)cc1 [[Cu5(OAc)]^+]
